S1P4 ag = human S1P4 receptor agonism; AID 1509; O95977; hit rate 0.35% among 220,000; activation, % at 4.98 µM; S1P4-expressing cell line, agonist reporter assay; in the data active = activation above about 11%;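 also: 0% = DMSO vehicle and 100% = reference agonist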
S1P3 antag = S1P3 (human) receptor antagonism | inhibition, % at 4.98 µM | Q99500 | CHO S1P3 NFAT-BLA reporter, FRET fluorescence, antagonist mode | hit rate 0.27% among 170,000;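 active = inhibition above the plate cutoff, the mean inhibition of test wells on that plate plus 3 SD, cut at about 28% in these data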;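 also: cells challenged with S1P at its EC80 of 0.8 µM; blue over green emission ratio from cleaved BLA substrate after 4 h stimulation; 0% = S1P-stimulated wells and 100% = unstimulated DMSO-only wells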
Target sequence (Q99500 whole entry, looked up): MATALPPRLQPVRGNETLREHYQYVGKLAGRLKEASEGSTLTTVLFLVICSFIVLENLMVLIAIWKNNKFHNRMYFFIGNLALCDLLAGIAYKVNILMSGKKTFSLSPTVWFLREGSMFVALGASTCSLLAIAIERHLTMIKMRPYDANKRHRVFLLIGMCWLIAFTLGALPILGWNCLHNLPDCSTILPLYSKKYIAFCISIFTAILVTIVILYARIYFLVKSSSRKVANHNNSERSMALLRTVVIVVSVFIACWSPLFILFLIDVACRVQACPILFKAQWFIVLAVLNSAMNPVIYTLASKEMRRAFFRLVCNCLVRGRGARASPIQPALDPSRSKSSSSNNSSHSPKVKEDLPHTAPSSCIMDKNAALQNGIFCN
S1P4 antagonist = human S1P4 receptor antagonism; O95977; S1P4-expressing cells, antagonist mode, reporter read-out; hit rate 0.26% among 220,000; inhibition, % at 4.98 µM; in the data active = inhibition above about 29%;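 also: 0% = wells stimulated with agonist and 100% = vehicle wells without agonist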
Mdm2 ligase inh = blocks human Mdm2 ubiquitin ligase activity; signal enhancement, % at 5 µM; cell-based MDM2 ubiquitination luciferase reporter, 2 h; 0 = plate control, 100 = twice control, blank-subtracted; hit rate 0.11% among 210,000; Q00987;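 active = signal enhancement of 30% or more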;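 also: luminescence tracks abundance of the self-degrading MDM2-luciferase fusion protein; higher signal means inhibition of MDM2 E3 ligase activity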
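Test system: stable mammalian line carrying autodegrading MDM2–luciferase fusion reporter; quantity: 2000 cells in each well; times: 4 h cell settling then 2 h compound exposure, 37 °C; detection: luminescence with SteadyLite reagent, 15 min at room temperature; evaluation: percent signal gain over controls, blank-subtracted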
Lmaj promast = inhibitors of Leishmania major promastigote growth; hit rate 9% among 200,000; Leishmania major promastigotes, resazurin fluorescence viability; inhibition, % at 10 µM; in the data active = inhibition above about 50%;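 also: promastigotes grown with compound for 44 hours at 28 °C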
* hit, by the source's call; nt = no result given. The entries come from a sample that favours hits as a whole.

SMILES | S1P4 ag | S1P3 antag | S1P4 antagonist | Mdm2 ligase inh | Lmaj promast
CCOc1ccc(-c2nnn(CC(=O)Nc3cc(OC)cc(OC)c3)n2)cc1OCC | -1 | -11 | 11 | -16 | -4
CCOC(=O)c1c(C)[nH]c(C)c1C(=O)COC(=O)c1ccc(Cl)c(S(N)(=O)=O)c1 | 0 | nt | -18 | nt | 0
CCOC(=O)COc1ccc(S(=O)(=O)N2CCN(c3ccc(OC)cc3)CC2)cc1 | 0 | -5 | -9 | -14 | -8
CCOc1cc(CNc2ccc(OC)cc2)cc(Br)c1OCC(=O)NC(C)(C)C | 3 | nt | -2 | -12 | 100*
CCOC(=O)/C(=N\Nc1cc(C(F)(F)F)ccc1Cl)N(CC)CC | -5 | nt | -4 | -24 | -7
O=C(CN(Cc1ccc(F)cc1)C(=O)C1CSC(=O)C1)NC1CCCCC1 (stereo not given) | 0 | nt | -4 | 12 | 98*
CCC(C)(C)n1nnnc1C(c1cccnc1)N1CCCC(C)C1 (stereo not given) | 1 | 4 | -27 | -4 | 87*
N#CC1=C(N)NC(SCc2ccc(F)cc2)=C(C#N)C12CCCCC2 | 0 | nt | -7 | nt | 99*
COc1nc(-c2ccccc2)cc(-c2ccc(OC)c(OC)c2)n1 | 1 | -54 | -33 | 3 | 61*
COc1ccccc1-c1c(C)oc2c(CN3CCN(CCO)CC3)c(O)ccc2c1=O | 1 | 2 | -2 | -4 | 38
CC(C)N(C)CCOC(=O)/C=C/c1ccccc1 | 0 | -8 | -21 | -41 | 4
CC(=O)CC1=NC(C)(C)Cc2ccccc21 | 2 | -1 | -16 | -1 | -8
CN(C)S(=O)(=O)c1ccc(N2CCCC2)c(C(=O)Nc2nc3c(ccc4ccccc43)s2)c1 | -1 | 1 | -10 | -5 | 97*
Cc1ccc2nc(-c3ccc(NS(=O)(=O)c4ccc(F)cc4)cc3)sc2c1 | 2 | -2 | -27 | -7 | 65*
CCc1ccc(C(=O)CSc2nc3ccccc3c(=O)[nH]2)cc1 | 4 | nt | -22 | -9 | 98*
CC(=O)c1ccc(Nc2cc(C)nc3c(C)cc(C)cc23)cc1 | 0 | -3 | -2 | -31 | 100*
Cc1ccc2ncnc(Nc3ccccc3)c2c1 | 1 | 10 | -2 | -15 | 65*
Cc1sc(NC(=S)NC(=O)c2ccco2)c(C#N)c1C | -1 | 10 | 6 | -10 | -3
O=C(COc1ccc(Cl)cc1Br)NNC(=O)C(=O)N1CCCCC1 | -1 | nt | -3 | -5 | -11
Cc1ccc(Oc2cc(NC(=O)CCCn3nc([N+](=O)[O-])cc3C)cc([N+](=O)[O-])c2)cc1 | 2 | -2 | -27 | -3 | 95*
CN1C/C(=C\c2ccc(N3CCOCC3)cc2)C(=O)/C(=C/c2ccc(N3CCOCC3)cc2)C1 | 0 | -16 | -10 | 10 | 100*
Cc1cccn2c(=O)c(C=NCc3ccco3)c(Nc3ccc(SC(F)F)cc3)nc12 | -2 | nt | 4 | -15 | 91*
CCCCCCCCCC[n+]1cccc(C(=O)N(CC)CC)c1 | 0 | 3 | -3 | 8 | 90*
COc1cccc(-c2nc(NCC3CCCO3)c3ccccc3n2)c1O (stereo not given) | 1 | nt | -15 | -37 | 35
CC(C)[C@@H](C(=O)N1CCN(C(=O)OC(C)(C)C)CC1)n1cc(CCO)nn1 | 0 | -18 | -12 | nt | -2
SMILES | S1P4 ag | S1P3 antag | S1P4 antagonist | Mdm2 ligase inh | Lmaj promast
CCOC(=O)C1=C(CP(=O)(c2ccccc2)c2ccccc2)NC(=O)NC1c1ccc(OC)cc1 (stereo not given) | 1 | -9 | -23 | -7 | -4
COc1cc(C2C3C(=O)N(Cc4ccccc4)C(=O)C3ON2c2ccccc2)cc(OC)c1OC (stereo not given) | -2 | 16 | -11 | 6 | -1
Cn1c(Oc2ccc(F)cc2)c(C=O)c2ccccc21 | 1 | -8 | -5 | 5 | 1
CCOc1cc(C)ccc1OCc1nnc(SCC(=O)c2cccc([N+](=O)[O-])c2)n1CC | 2 | nt | -3 | 2 | -3
N#C/C(=C\c1ccc(N2CCCCC2)c([N+](=O)[O-])c1)c1nn(-c2ccccc2)c(N)c1C#N | -1 | -1 | -12 | 5 | 99*
CC(/C=C/c1ccc(OCc2ccccc2)cc1)=N\O | 1 | -4 | -7 | -5 | 83*
COCCNC(=O)c1cc2c(-c3ccc(Cl)cc3)nn(C)c2s1 | -1 | 25 | -17 | -1 | 1
O=C(COc1ccccc1)N/N=C/c1ccc([N+](=O)[O-])o1 | 0 | -5 | -12 | -15 | 100*
Cn1c(N)c(C(=O)COC(=O)c2ccc(Cl)c(S(=O)(=O)N3CCCCC3)c2)c(=O)n(C)c1=O | 0 | -8 | -8 | -10 | 88*

Bioassay records (PubChem)
